Rows were chosen to be rich in hits. Some 2.6% of all compounds tested hit in one or more screens of this group.
Hsp70 act – Hsp70 transcriptional activators, primary screen, cell-based, HeLa, Hsp70 promoter luciferase, luminescence, 10 µM; HeLa Hsp70 promoter luciferase reporter; scaled: vehicle 0, proteasome-inhibitor control 100%; activation, % at 10 µM; 200,000 compounds, 0.04% hits;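 active = activation above the mean across all tested compounds plus 3 SD, cutoff set per campaign, cut at about 5.5% in these data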
HSF1 inhib – HSF1 inhibitors in luciferase reporter cells, primary screen, cell-based, NIH3T3, luminescence | activity change, negative = inhibition, % at 7.5 µM (by protocol) | 300,000 compounds, 0.77% hits | AID 2098, 2009 | NIH3T3-HGL HSE-luciferase, MG132-induced, luminescence 8 h; active compounds read low;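 active = more than half of replicate wells show activity change below -50%, luminescence cut by over half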;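 also: luciferase reports HSF-1 transcriptional activity via heat shock element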
Mdm2 ligase inh – MDM2-luciferase reporter signal enhancers, primary screen, MDM2 E3 ligase inhibitor project, cell-based, luminescence, 1536-well. E3 ubiquitin-protein ligase Mdm2 (Homo sapiens), Q00987. cell-based MDM2 ubiquitination luciferase reporter, 2 h; 0 = plate control, 100 = twice control, blank-subtracted. signal enhancement, % at 5 µM. 210,000 compounds, 0.11% hits. AID 1230, 2008;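 active = signal enhancement of 30% or more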;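 also: luminescence tracks abundance of the self-degrading MDM2-luciferase fusion protein; higher signal means inhibition of MDM2 E3 ligase activity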
Target sequence (Q00987 whole entry, looked up, the tested form may be a part): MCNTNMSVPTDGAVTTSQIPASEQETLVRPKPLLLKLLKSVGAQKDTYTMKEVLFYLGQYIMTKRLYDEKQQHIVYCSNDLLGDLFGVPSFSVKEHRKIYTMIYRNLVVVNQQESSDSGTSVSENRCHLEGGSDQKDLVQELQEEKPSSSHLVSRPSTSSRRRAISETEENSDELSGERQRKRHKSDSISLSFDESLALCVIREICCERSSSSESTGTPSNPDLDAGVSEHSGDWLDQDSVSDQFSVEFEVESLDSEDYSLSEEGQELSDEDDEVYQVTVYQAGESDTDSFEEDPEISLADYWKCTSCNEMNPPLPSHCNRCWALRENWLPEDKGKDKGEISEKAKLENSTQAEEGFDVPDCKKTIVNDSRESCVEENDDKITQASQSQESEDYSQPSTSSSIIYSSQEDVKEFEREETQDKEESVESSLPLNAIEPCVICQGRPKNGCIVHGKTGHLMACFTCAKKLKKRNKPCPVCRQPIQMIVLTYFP
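Material: Stable MDM2–luciferase fusion reporter cells | Amount: 2000 cells seeded into each well | Dosing: One concentration, 5 µM, with 0.2% DMSO | Incubation: 4 h cell settling then 2 h compound exposure, 37 °C | Measured by: Luciferase luminescence | Read-out basis: % enhancement relative to plate controls after blank subtraction | Benchmarks: Control and blank well means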
HSV augment – enhancers of HSV replication in host cells, fold increase, host cell viability; AID 1956, 2009; maximum fold increase; HSV replication augmentation in cells; 220,000 compounds, 0.005% hits; in the data active = maximum fold increase above about 1.5; tested in PC3 cells
Rad51 HR inh – human RAD51 strand exchange inhibitors, primary screen, biochemical, fluorescence | DNA repair protein RAD51 homolog 1 (Homo sapiens), Q06609 | hRad51 DNA strand exchange, fluorescence dequenching | inhibition, % at 10 µM | 200,000 compounds, 0.085% hits | AID 1385, 2008;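 active = inhibition above 40% at the single screening dose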
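System: human Rad51 nucleoprotein filaments preassembled on unlabelled ssDNA. Reagent: labelled 47-mer dsDNA for strand exchange. Schedule: 30-min compound preincubation and 15-min exchange, both room temperature. Measured by: FRET fluorescence dequenching, excitation 485 nm, emission 520 nm. Read-out: Fluorescence-based percent inhibition, control- and blank-normalised. Benchmarks: plate controls and plate blanks.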
HSF-1 act – HSF-1 activators, primary screen, NIH3T3-HGL cells, MG132 stress, luminescence, single point | activation, % at 9 µM | NIH3T3-HGL HSF-1 luciferase reporter, 8 h; 100% = twice DMSO control signal | AID 504408, 2011 | 300,000 compounds, 1.7% hits;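 active = mean replicate activation of at least 50% with a set share of replicates each reaching 50%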
Numbers stand for hits.

For Cc1ccc(N/C=C/C(=O)c2cccs2)cc1C the results were Hsp70 act inactive, HSF1 inhib inactive, Mdm2 ligase inh inactive, HSV augment inactive, Rad51 HR inh inactive and HSF-1 act inactive.
For O=C(C=C=Nc1ccccc1)C(=O)N=C=Cc1ccccc1 the results were HSF1 inhib inactive, Mdm2 ligase inh inactive, HSV augment inactive, Rad51 HR inh inactive and HSF-1 act 224.
`O=C(Nc1ccccc1NC(=O)c1ccccc1F)c1ccccc1F` gave HSF1 inhib inactive and HSF-1 act 58.
CCCc1cc(=O)[nH]c(SCc2nc3ccccc3s2)n1 was read as Hsp70 act inactive, HSF1 inhib inactive, Mdm2 ligase inh inactive, HSV augment inactive, Rad51 HR inh inactive and HSF-1 act 61.6.
For O=C1CC(NNc2nc3ccccc3s2)C(=O)N1c1ccc(F)cc1 (configuration not stated) the results were HSF1 inhib inactive, Mdm2 ligase inh inactive, HSV augment inactive, Rad51 HR inh inactive and HSF-1 act inactive.
Cc1ccc(NC(=O)CN(C)S(=O)(=O)c2cccs2)c(Br)c1 was read as HSF1 inhib inactive and HSF-1 act inactive.
For Cc1nn(-c2ccccc2Cl)c(Cl)c1/C=N/Nc1cccc(C(=O)O)c1 the results were Hsp70 act inactive, HSF1 inhib -71, Mdm2 ligase inh inactive, HSV augment inactive, Rad51 HR inh inactive and HSF-1 act inactive.
`CCCC12CN3CC(C)(CN(C1)C3c1ccc(OC(C)C)cc1)C2=O` (configuration not stated) gave Hsp70 act inactive, HSF1 inhib inactive, Mdm2 ligase inh inactive, HSV augment inactive, Rad51 HR inh inactive and HSF-1 act inactive.
O=C(CC1CS(=O)(=O)CC1CC(=O)Nc1ccc2c(c1)OCCO2)Nc1ccc2c(c1)OCCO2 (configuration not stated) was read as Hsp70 act inactive, HSF1 inhib -82.3, Mdm2 ligase inh inactive, HSV augment inactive, Rad51 HR inh inactive and HSF-1 act inactive.
Screening O=C(O)C1CCCCC1C(=O)Nc1ccc2c(c1)OCCO2 (configuration not stated) returned Hsp70 act inactive, HSF1 inhib -65, Mdm2 ligase inh inactive, HSV augment inactive, Rad51 HR inh inactive and HSF-1 act inactive.
Screening CC1CCCCN1CCCNc1ccc(C(CC(N)=O)NC(=O)Cc2cccc3ccccc23)cc1[N+](=O)[O-] (configuration not stated) returned HSF1 inhib inactive and HSF-1 act inactive.
For CCN1C(=O)/C(=C\c2ccc3c(c2)OCO3)C(C(=O)OC)=C1C the results were Hsp70 act inactive, HSF1 inhib inactive, Mdm2 ligase inh inactive, HSV augment inactive, Rad51 HR inh inactive and HSF-1 act 63.
`O=C(NCc1ccccc1)c1onc(CS(=O)(=O)c2ccc(Cl)cc2)c1C(=O)NCc1ccccc1` gave HSF1 inhib inactive and HSF-1 act inactive.
`O=C(COC(=O)CNS(=O)(=O)/C=C/c1ccccc1)Nc1cccc2ccccc12` gave Hsp70 act inactive, HSF1 inhib inactive, Mdm2 ligase inh inactive, HSV augment inactive, Rad51 HR inh inactive and HSF-1 act inactive.
`COC(=O)c1ccc(C(=O)N(CCN(C)C)c2nc3c(Cl)cccc3s2)cc1` gave Hsp70 act inactive, HSF1 inhib inactive, Mdm2 ligase inh inactive, HSV augment inactive, Rad51 HR inh inactive and HSF-1 act inactive.
For O=S(=O)(c1ccc(N2CCN(c3ccc(F)cc3)CC2)cc1)N1CCCC1 the results were Hsp70 act inactive, HSF1 inhib inactive, Mdm2 ligase inh inactive, HSV augment inactive, Rad51 HR inh inactive and HSF-1 act inactive.
For Cc1ccc(N=Nc2ccc3ccccc3c2O)cc1 the results were HSF1 inhib -73 and HSF-1 act inactive.
